# pKi: −log10 of the molar value.
# Experiments:
# [1] = molecular target: Insulin-like growth factor-binding protein 3 (Homo sapiens, UniProt P17936); assay: Inhibitory activity against Insulin-like growth factor binding protein 3
# Outline: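 IGFBP-3 purified from human plasma (0.5 pmol, 2.5 nM added) incubated 2 h at room temperature with [125I]hIGF-I (30,000 cpm) and compound in 0.02% NP-40/PBS pH 7.2, in duplicate. Complex precipitated with ice-cold 20% BSA plus 20% PEG-8000 and centrifuged; pellet counted by γ-counter. Ki calculated from inhibition of binding.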
# [2] = molecular target: T1, Insulin-like growth factor-binding protein 4 (Homo sapiens, UniProt P22692); assay: The compound was tested for binding affinity against Insulin-like growth factor binding protein 4
# T1 sequence (P22692 whole entry): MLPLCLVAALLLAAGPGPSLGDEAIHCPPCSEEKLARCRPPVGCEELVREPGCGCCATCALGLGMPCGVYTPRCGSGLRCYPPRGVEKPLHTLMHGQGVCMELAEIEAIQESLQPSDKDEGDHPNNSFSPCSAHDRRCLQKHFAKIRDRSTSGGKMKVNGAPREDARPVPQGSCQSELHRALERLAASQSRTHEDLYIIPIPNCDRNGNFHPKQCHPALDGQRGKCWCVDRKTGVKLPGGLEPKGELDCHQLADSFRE
# Outline: (§1)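 Human IGFBP-1, -2, -4, -5 or -6 expressed in Sf9 insect cells (baculovirus), purified on hIGF-II affinity column then reversed-phase HPLC. 0.5 pmol binding protein incubated with [125I]hIGF-I (30,000 cpm) and increasing compound concentrations, 2 h at room temperature, in 0.02% NP-40/PBS pH 7.2, in duplicate. Complex precipitated with BSA/PEG; pellet radioactivity counted to give dose–response curves.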
# [3] = molecular target: Insulin-like growth factor-binding protein 5 (Homo sapiens, UniProt P24593); assay: The compound was tested for binding affinity against Insulin-like growth factor binding protein 5; outline: as §1
# Sequence of Insulin-like growth factor-binding protein 5 (P24593 whole entry): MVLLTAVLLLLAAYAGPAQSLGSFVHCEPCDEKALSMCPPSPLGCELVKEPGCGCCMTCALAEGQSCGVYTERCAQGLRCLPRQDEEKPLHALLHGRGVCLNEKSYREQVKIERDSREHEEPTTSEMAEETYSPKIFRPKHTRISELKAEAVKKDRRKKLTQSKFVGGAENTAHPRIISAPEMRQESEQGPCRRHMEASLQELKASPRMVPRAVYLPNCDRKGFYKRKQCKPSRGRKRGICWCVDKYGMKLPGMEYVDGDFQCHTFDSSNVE
# [4] = molecular target: T2, Insulin-like growth factor-binding protein 6 (Homo sapiens, UniProt P24592); assay: The compound was tested for binding affinity against Insulin-like growth factor binding protein 6; outline: as §1
# T2 sequence (P24592 whole entry): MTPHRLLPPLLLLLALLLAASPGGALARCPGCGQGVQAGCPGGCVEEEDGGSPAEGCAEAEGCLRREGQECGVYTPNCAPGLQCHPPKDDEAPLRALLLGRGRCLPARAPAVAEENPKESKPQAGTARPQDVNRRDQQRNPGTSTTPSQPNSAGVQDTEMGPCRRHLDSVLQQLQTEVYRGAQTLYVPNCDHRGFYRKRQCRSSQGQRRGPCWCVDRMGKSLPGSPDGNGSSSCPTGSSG
# [5] = molecular target: T3, Insulin-like growth factor-binding protein 1 (Homo sapiens, UniProt P08833); assay: The compound was tested for binding affinity against insulin-like growth factor binding protein 1; outline: as §1
# T3 sequence (P08833 whole entry): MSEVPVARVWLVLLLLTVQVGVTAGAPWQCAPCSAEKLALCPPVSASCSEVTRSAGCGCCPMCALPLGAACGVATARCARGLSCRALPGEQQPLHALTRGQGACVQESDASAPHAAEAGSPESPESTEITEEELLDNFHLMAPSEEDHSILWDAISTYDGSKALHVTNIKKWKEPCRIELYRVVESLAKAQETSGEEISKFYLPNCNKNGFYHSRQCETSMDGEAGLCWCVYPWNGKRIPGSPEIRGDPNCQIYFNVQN
# [6] = molecular target: T4, Insulin-like growth factor-binding protein 2 (Homo sapiens, UniProt P18065); assay: The compound was tested for binding affinity against insulin-like growth factor binding protein 2; outline: as §1
# T4 sequence (P18065 whole entry): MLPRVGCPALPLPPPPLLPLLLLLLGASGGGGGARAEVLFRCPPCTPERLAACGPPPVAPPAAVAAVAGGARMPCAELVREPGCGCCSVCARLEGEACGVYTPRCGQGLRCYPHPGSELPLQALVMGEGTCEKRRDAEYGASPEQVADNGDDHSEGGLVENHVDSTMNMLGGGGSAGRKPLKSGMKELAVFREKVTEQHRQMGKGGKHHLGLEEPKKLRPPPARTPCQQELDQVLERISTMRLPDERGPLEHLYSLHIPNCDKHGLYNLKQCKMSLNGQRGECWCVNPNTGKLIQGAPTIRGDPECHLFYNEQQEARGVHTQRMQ
# Sequence of Insulin-like growth factor-binding protein 3 (P17936 whole entry): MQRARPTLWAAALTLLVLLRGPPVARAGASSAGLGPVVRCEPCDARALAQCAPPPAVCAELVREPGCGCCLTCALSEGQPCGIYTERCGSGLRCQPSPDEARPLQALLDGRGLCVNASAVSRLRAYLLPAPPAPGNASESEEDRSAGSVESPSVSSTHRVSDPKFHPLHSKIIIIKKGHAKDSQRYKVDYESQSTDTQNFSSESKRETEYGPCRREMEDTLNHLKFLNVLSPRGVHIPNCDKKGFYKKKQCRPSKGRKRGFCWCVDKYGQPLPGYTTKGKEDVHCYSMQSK
pKi [1],SMILES,also measured
< 5.00,COc1ccc(C(=O)c2[nH]c(=O)cc3cc(OC)c(OC)cc23)cc1OC,–
7.15,COc1cc2c(C(=O)c3ccc(O)c(O)c3)nc(C(=O)O)cc2c(Br)c1O,–
< 5.00,CCOC(=O)c1cc2cc(OC)c(OC)cc2c(C(=O)c2ccc(OC)c(OC)c2)n1,–
7.57,O=C(O)c1cc2cc(O)c(O)cc2c(C(=O)c2cccc3ccccc23)n1,–
7.36,O=C(O)c1cc2cc(O)c(O)cc2c(C(=O)c2ccc(Cl)cc2Cl)n1,–
7.24,O=C(c1ccc(O)c(O)c1)c1nccc2cc(O)c(O)cc12,–
7.55,O=C(c1ccc(O)c(O)c1)c1nc(O)cc2cc(O)c(O)cc12,pKi [2]: 8.21; pKi [3]: 7.68; pKi [4]: 7.07; pKi [5]: 7.47; pKi [6]: 7.77
7.89,O=C(O)c1cc2cc(O)c(O)cc2c(C(=O)c2ccc3ccccc3c2)n1,–
< 5.00,COc1ccc(C(=O)c2nc(C(=O)O)cc3cc(OC)c(OC)cc23)cc1O,–
6.85,COc1cc2cc(C(=O)O)nc(C(=O)c3ccc(O)c(O)c3)c2c(Br)c1O,–
7.15,O=C(O)c1cc2cc(O)c(O)cc2c(C(=O)c2ccc3c(c2)OCO3)n1,–
8.25,O=C(O)c1cc2cc(O)c(O)cc2c(C(=O)c2ccc(O)c(O)c2)n1,pKi [2]: 8.98; pKi [3]: 8.28; pKi [4]: 7.63; pKi [5]: 8.29; pKi [6]: 8.68
7.54,Oc1cc2cc(O)c(O)cc2c(Cc2ccc(O)c(O)c2)n1,–
< 5.00,COc1cc2cc(C(=O)O)nc(C(=O)c3ccc(O)c(O)c3)c2cc1OC,–
6.49,COc1ccc(C(=O)c2nc(C(=O)O)cc3cc(OC)c(O)cc23)cc1O,–
8.12,O=C(O)c1cc2cc(O)c(O)cc2c(Cc2ccc(O)c(O)c2)n1,–

# — ChEMBL document CHEMBL1134274, “Discovery of a series of nonpeptide small molecules that inhibit the binding of insulin-like growth factor (IGF) to IGF-binding proteins” (J Med Chem, 2001)
